The values below come from ChEMBL document CHEMBL2010714, “Radical-regulating and antiviral properties of ascorbic acid and its derivatives” (Bioorg Med Chem Lett, 2012).

One data set has as its system Human alphaherpesvirus 1. The data set is described as follows: Antiviral activity against Herpes simplex virus type 1 infected in human RD cells assessed as inhibition of virus-induced cytopathic effect. It is filed as functional, organism-based. Conditions: Human alphaherpesvirus 1, RD. A digest of the protocol:
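Human RD cells infected with HSV-1. Cytopathic-effect method. Activity criterion: reduction in virus titer with test compound versus untreated infected control. EC50 and EC90 taken as concentrations suppressing virus replication by 50% and 90%. Maximum non-toxic concentration determined separately in uninfected cultures after 72 h incubation.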
(In general: Cytopathic effects are the visible damage that an infection or toxin causes in cultured cells.)

The nature of data set [1]: Selectivity ratio of MNTD for human RD cells to EC90 for HSV1. The class given is ADME, cell-based. A digest of the protocol:
(§1)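 HSV-1-infected human RD cells were assessed by cytopathic effect. Virus titer reduction relative to untreated control gave concentrations suppressing replication by 50% and 90% (EC50, EC90). Maximum non-toxic concentration was found in uninfected RD cells after 72 h. The ratio divides MNTC by EC50 or EC90.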

Data set [2] in a line: Cytotoxicity against human RD cells assessed maximun non-toxic concentration. The class given is cell-based. The method in brief: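 Maximum non-toxic concentration determined in uninfected human RD cell culture after 72 h incubation with compound.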
Data set [3] can be described thus: Selectivity ratio of MNTD for human RD cells to EC50 for HSV1. It is filed as ADME, cell-based. A digest of the protocol: as §1

For `O=C1O[C@H]([C@@H](O)CO)C(O)=C1O[C@H]1O[C@H](CO)[C@@H](O)[C@H](O)[C@H]1O`, in the data set on Human alphaherpesvirus 1, the EC50 stood at 16.3 µM and the EC90 stood at 26.9 µM. Moreover, in data set [1], the selectivity ratio was 43.9. The MNTC in data set [2] is 1.18 mM. In addition, the selectivity ratio in data set [3] amounted to 72.7.
For the compound `CCCCCCCCCCCCCCCC(=O)OC[C@H](O)[C@H]1OC(=O)C(O[C@H]2O[C@H](CO)[C@@H](O)[C@H](O)[C@H]2O)=C1O`, in the data set on Human alphaherpesvirus 1, the EC50 was 4.5 µM and the EC90 came out at 6.2 µM. For the same compound, the selectivity ratio in data set [1] amounted to 13.9. In addition, in data set [2], the MNTC is 0.0868 mM. In data set [3], the selectivity ratio worked out at 19.2.
As to `COC1=C(OC)[C@@H]([C@@H]2COC(C)(C)O2)OC1=O`, in the data set on Human alphaherpesvirus 1, the EC50 was over 1640 µM. The same compound came in with an MNTC in data set [2] of 1.64 mM. The selectivity ratio in data set [3] was under 1.
Consider `COC1=C(OC)[C@@H]([C@@H](O)CO)OC1=O`, for which, in the data set on Human alphaherpesvirus 1, the 50% effective concentration (EC50) is 1810 µM and the EC90 turned out to be 3280 µM. The selectivity ratio in data set [1] was 0.6. Further, the MNTC in data set [2] stood at 1.96 mM. For the same compound, the selectivity ratio in data set [3] was 1.1.
Take `O=C1O[C@H]([C@@H](O)CO)C(O)=C1O` [ASCORBIC ACID]: the EC50 in the data set on Human alphaherpesvirus 1 is over 2270 µM. For the same compound, in data set [2], the MNTC amounted to 2.27 mM. Moreover, in data set [3], the selectivity ratio was under 1.
The matching figures for `CCCCCCCCCCCCCCCC(=O)OC[C@H](O)[C@H]1OC(=O)C(O)=C1O` [ASCORBYL PALMITATE]: over 240 µM, 0.24 mM and under 1.

As a reminder, the EC50 is the concentration needed to bring the measured effect to its halfway point. One may read the EC90 as the concentration at which the effect reaches the 90% level.
